# Assay results collected from several papers.
# Compare with care: the assays were run in different laboratories.
# Cnr2: Cannabinoid receptor 2 (Cnr2, Mus musculus, UniProt P47936)
# mreB: mreB (Escherichia coli, UniProt P0A9X4)
# G protein-coupled receptor 88: G protein-coupled receptor 88 (Homo sapiens, UniProt Q9GZN0)
# CTSL: Procathepsin L (CTSL, Homo sapiens, UniProt P07711)
# pol: pol (Feline immunodeficiency virus, UniProt P16088)
SMILES,target,test,setting,endpoint,result
CCOC(=O)C(CC)(CCCSCCOCCOCCNc1ccc([N+](=O)[O-])c2nonc12)NC(=O)c1ccc(C2CC2)c(Cc2ccc(F)cc2)n1 (racemic),Cnr2,"cAMP, agonist",,EC50,102 nM
Cc1nonc1Cn1nnc2c(N3CC[C@H](O)C3)nc(C(C)(C)C)nc21,Cnr2,"ligand displacement, radioligand",cell membranes,Ki,61 nM
CC(NCCCNC(=O)c1cc(Cl)c(Cl)s1)c1cc2cc(Br)ccc2[nH]1 (stereo not drawn),mreB,"ATPase activity, inhibitor, absorbance",,IC50,6000 nM
C[C@H](N)Cn1ncc2ccc3c(c21)CCCO3,"Alpha-1B adrenergic receptor (Adra1b, Rattus norvegicus, UniProt P15823)","ligand displacement, radioligand",,IC50,74000 nM
NC1CCCCc2c1[nH]c1ccc(Cl)c(Cl)c21 (stereo not drawn),mreB,"ATPase activity, inhibitor, absorbance",,IC50,25000 nM
CCOC(=O)c1c(NCc2ccc(SC)cc2)c2cccc(C)c2[nH]c1=O,"Anoctamin-2 (ANO2, Homo sapiens, UniProt Q9NQ90)","ion flux, inhibitor",,IC50,990 nM
O=[As](O)(O)c1ccc(Cc2ccc([As](=O)(O)O)cc2)cc1,"Autotaxin (ENPP2, Homo sapiens, UniProt Q13822)","enzyme activity, inhibitor, absorbance",pH 8,Ki,26 nM
CCCc1ccc(-c2ccc([C@@H](CO)C(=O)N[C@H](C)c3ccccc3)cc2)cc1,G protein-coupled receptor 88,"cAMP, agonist, TR-FRET",,EC50,138 nM
Cc1cc(SCc2sc(-c3ccc(C(F)(F)F)c(F)c3)nc2C)ccc1OCC(=O)O,"Thyroid hormone receptor beta (THRB, Homo sapiens, UniProt P10828)","reporter gene, antagonist, luciferase",,IC50,25800 nM
O=C(/C=C/c1cccc(S(=O)(=O)Nc2ccccc2)c1)NO,"Histone deacetylase 4 (HDAC4, Homo sapiens, UniProt P56524)",cell-free assay,,Kd,> 30200 nM
NC1CCCCc2c1[nH]c1cc(Cl)c(Cl)cc21 (stereo not drawn),mreB,"ATPase activity, inhibitor, absorbance",,IC50,29000 nM
CCOC(=O)C(CC)(CCCSCCOCCOCCOCCNC(=O)OC(C)(C)C)NC(=O)c1ccc(C2CC2)c(Cc2ccc(F)cc2)n1 (stereo not drawn),Cnr2,"cAMP, agonist",,EC50,21 nM
CC[C@@H](C)COc1ccc([C@@H](CO)C(=O)N[C@H](C)c2ccccc2)cc1,G protein-coupled receptor 88,"cAMP, agonist, TR-FRET",,EC50,3090 nM
Cc1nc([C@@](C)(CC2CC2)NC(=O)c2cc(OCC(F)(F)F)c(C3CC3)cn2)no1,Cnr2,"cAMP, agonist",,EC50,3 nM
O=P(O)(O)Oc1ccccc1OP(=O)(O)O,"Signal transducer and activator of transcription 5B, SH2 (STAT5B, Homo sapiens, UniProt P51692)","ligand displacement, FP",,IC50,1950 nM
CCCCCCC(C)(C)c1ccc([C@@H]2C[C@H](O)CC[C@H]2CCCO)c(O)c1,Cnr2,"cAMP, agonist",,EC50,0.05 nM
CC(C)C[C@@H]1C(=O)N[C@H]([C@@H](C)O)C(=O)N[C@H](C)[C@@H](C)C(=O)O[C@@H](Cc2ccccc2)C(=O)N(C)[C@@H](C(C)C)C(=O)N2CCC[C@H]2C(=O)N(C)[C@H](Cc2ccccc2)C2=N[C@@H](CS2)C(=O)N[C@H](C)C2=N[C@@H](CS2)C(=O)N1C,CTSL,"enzyme activity, inhibitor",,IC50,21300 nM
CC(C)c1cccc(NC(=O)C2CC(=O)Nc3ccccc32)c1 (stereo not drawn),CTSL,"enzyme activity, inhibitor, FRET",,IC50,16800 nM
Cc1cc(/C=C/C#N)cc(C)c1Nc1ccnc(Nc2ccc(C#N)cc2)n1,pol,"binding, SPR",,Kd,16000 nM
CC(C)C[C@H](NC(=O)[C@H]1O[C@@H]1C(=O)O)C(=O)NCCCCN=C(N)N,CTSL,"enzyme activity, inhibitor",,IC50,0.238 nM
CCOC(=O)[C@](CC)(CCC[S+]([O-])CCOCCOCCNC(=O)OC(C)(C)C)NC(=O)c1ccc(C2CC2)c(Cc2ccc(F)cc2)n1 (stereo partly drawn),Cnr2,"ligand displacement, radioligand",cell membranes,Ki,90 nM
Cc1ccnc2c1NC(=O)c1cccnc1N2C1CC1,pol,"binding, SPR",,Kd,185000 nM
NC(=O)[C@@H]1CC(F)(F)CN1C(=O)c1ccc(N2CC(F)(F)C2)c(OCC2CC2)n1,Cnr2,"ligand displacement, radioligand",cell membranes,Ki,189 nM
CCOC(=O)C(CC)(CCCSCCOCCOCCOCCOCCNC(=O)OC(C)(C)C)NC(=O)c1ccc(C2CC2)c(Cc2ccc(F)cc2)n1 (stereo not drawn),Cnr2,"cAMP, agonist",,EC50,31 nM
